Series [1] is described as follows: melting temperature; fluorescence melt of hairpins on a sequencing array, two-state fit, raised by 9.35 °C to match UV melts. The following applies: sodium 0.088 M. A digest of the protocol:
(§1)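 In 50 mM Na-HEPES pH 8.0 containing 25 mM NaCl, hairpins from the library on a sequenced MiSeq flow cell were imaged for Cy3 fluorescence at 2.5 °C steps up to 60 °C, with Cy3 and quencher oligos annealed. After normalisation to pre-quench Cy3 and to control constructs, two-state fits with bootstrapping gave melting temperature and folding enthalpy. Four replicates were combined by inverse-variance weighting, and fitted temperatures were shifted up by 9.35 °C to match UV melts.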

A short description of series [2]: folding enthalpy; higher = less favourable; fluorescence melt of hairpins on a sequencing array, two-state fit. The following applies: sodium 0.088 M. A digest of the protocol:
as §1

As to GGCAATCGAAAGATGCC (((.(((....)))))), the Tm in series [1] turned out to be 56.5 °C. Moreover, the folding enthalpy in series [2] was -40.3 kcal/mol.

In the case of GGCACACGAAAGTGAGCC (((.(((....))).))), in series [1], the Tm is 63.5 °C. The folding enthalpy in series [2] was -38.1 kcal/mol.

With GGCACAGGAAACTATGCC ((((.((....)).)))), the Tm in series [1] came out at 41.7 °C. The folding enthalpy in series [2] is -29.2 kcal/mol.

For GGCACAGGAAACTGTGTC (.(((((....))))).), the Tm in series [1] stood at 54 °C. In addition, the folding enthalpy in series [2] was -32.2 kcal/mol.

With GGCACCGAAAGGTAGGCC ((((((....)))..))), in series [1], the Tm is 52.7 °C. The folding enthalpy in series [2] was -29.7 kcal/mol.

As to GGCACCGAAAGGTCGCC ((((((....))).))), the Tm in series [1] was found to be 59.4 °C. The folding enthalpy in series [2] is -35.6 kcal/mol.

As to GGCACCGGAAACAGCGCC (((.(.(....).).))), the Tm in series [1] amounted to 34.5 °C. Moreover, in series [2], the folding enthalpy is -22.1 kcal/mol.

With GGCACCGGAAACGGCACC ((..(((....)))..)), in series [1], the Tm worked out at 30.9 °C. Further, in series [2], the folding enthalpy was -15.8 kcal/mol.

For the sequence GGCACCGGAAACGGCGCC (((.(((....))).))), the Tm in series [1] turned out to be 61.2 °C. Moreover, the folding enthalpy in series [2] was -52.6 kcal/mol.

On to GGCACTCGAAAGAGCGCC (((.(((....))).))), for which the Tm in series [1] is 59.3 °C. Besides, in series [2], the folding enthalpy was -53 kcal/mol.

Consider GGCAGAGGAAACTCTGTC (.(((((....))))).), for which the Tm in series [1] was 49.7 °C. Moreover, the folding enthalpy in series [2] was -30.7 kcal/mol.

As for GGCAGATCGAAAGATGCC (((..(((....)))))), in series [1], the Tm was determined as 49.4 °C. For the same sequence, in series [2], the folding enthalpy is -26.8 kcal/mol.

Consider GGCAGCCCGAAAGGGGCC (((..(((....)))))), for which the Tm in series [1] was 50.7 °C. The folding enthalpy in series [2] was -13.3 kcal/mol.

For GGCAGCGAAAGCTATGCC ((((((....)))..))), the Tm in series [1] came out at 55.3 °C. Further, the folding enthalpy in series [2] is -28.7 kcal/mol.

Regarding GGCAGCGAAAGCTCCGCC ((((((....)))..))), the Tm in series [1] was 56 °C. For the same sequence, the folding enthalpy in series [2] is -19.2 kcal/mol.

In the case of GGCAGCGAAAGCTCGGCC ((((((....)))..))), in series [1], the Tm was 53.5 °C. In series [2], the folding enthalpy was -17.7 kcal/mol.

Consider GGCAGCGAAAGCTTAGCC ((((((....)))..))), for which the Tm in series [1] is 51.7 °C. Also, in series [2], the folding enthalpy is -25.7 kcal/mol.

For the sequence GGCAGCGGAAACGCCACC ((..(((....)))..)), the Tm in series [1] came to 36.6 °C. In addition, the folding enthalpy in series [2] is -13.9 kcal/mol.

Regarding GGCAGCGGAAACGCCGCC (((.(((....))).))), the Tm in series [1] came to 61.5 °C. Besides, the folding enthalpy in series [2] was -31.3 kcal/mol.

As to GGCAGCTCGAAAGAGGCC (((..(((....)))))), the Tm in series [1] amounted to 47.3 °C. Further, the folding enthalpy in series [2] is -17.4 kcal/mol.

As to GGCAGGCGAAAGCCCGCC (((.(((....))).))), the Tm in series [1] was determined as 66.2 °C. Besides, the folding enthalpy in series [2] was -22.8 kcal/mol.

With GGCAGTCGAAAGACCGCC (((.(((....))).))), in series [1], the Tm amounted to 58 °C. Moreover, in series [2], the folding enthalpy was -35 kcal/mol.

With GGCATAACGAAAGTTGCC (((..(((....)))))), the Tm in series [1] was found to be 50.8 °C. Also, in series [2], the folding enthalpy is -26 kcal/mol.

As for GGCATACGAAAGTAAGCC (((.(((....))).))), the Tm in series [1] is 54 °C. Also, in series [2], the folding enthalpy was -37.1 kcal/mol.

In the case of GGCATCACGAAAGTGGCC (((..(((....)))))), the Tm in series [1] came out at 48.2 °C. For the same sequence, the folding enthalpy in series [2] was -21.9 kcal/mol.

On to GGCATCGAAAGATGTGCC ((((((....)))..))), for which, in series [1], the Tm worked out at 46.4 °C. Also, the folding enthalpy in series [2] was -17.8 kcal/mol.

As to GGCATCGCGAAAGCGGCC (((..(((....)))))), the Tm in series [1] was determined as 54.9 °C. The folding enthalpy in series [2] was -17.4 kcal/mol.

For GGCATCGGAAACGACGCC (((.(((....))).))), the Tm in series [1] was determined as 52.3 °C. Moreover, the folding enthalpy in series [2] was -42.1 kcal/mol.

Take GGCATGCGAAAGCAAGCC (((.(((....))).))): in series [1], the Tm came to 65.4 °C. For the same sequence, the folding enthalpy in series [2] was -27.8 kcal/mol.

Turning to GGCATGCGAAAGCACGCC (((.(((....))).))), in series [1], the Tm turned out to be 63.4 °C. Also, the folding enthalpy in series [2] was -27.3 kcal/mol.

In the case of GGCATGGGAAACCATGTC (.(((((....))))).), the Tm in series [1] is 52.5 °C. Further, in series [2], the folding enthalpy was -26.6 kcal/mol.

Take GGCATTCGAAAGAACGCC (((.(((....))).))): the Tm in series [1] was found to be 50.6 °C. Further, the folding enthalpy in series [2] was -45.2 kcal/mol.

Take GGCATTGGAAACAACGCC (((.(((....))).))): the Tm in series [1] worked out at 44.6 °C. Also, the folding enthalpy in series [2] is -34.4 kcal/mol.

For GGCCAACGAAAGTTAGCC (((.(((....))).))), the Tm in series [1] came out at 50.1 °C. Further, the folding enthalpy in series [2] was -29.1 kcal/mol.

Regarding GGCCAAGAAATTGGCC ((((((....)))))), the Tm in series [1] is 64.4 °C. Besides, the folding enthalpy in series [2] was -40.1 kcal/mol.

As to GGCCAAGGAAACTCGGCC ((((.((....)).)))), the Tm in series [1] was 50.7 °C. The folding enthalpy in series [2] was -34 kcal/mol.

As to GGCCAAGGAAACTTGACC ((.((((....)))).)), in series [1], the Tm turned out to be 43.1 °C. For the same sequence, the folding enthalpy in series [2] is -30.3 kcal/mol.

The record behind these values is the array DNA melting data of Ke et al. (doi:10.1101/2024.01.08.574731).
